Measurements from ChEMBL document CHEMBL1134621, “Discovery of 4-[(Z)-(4-bromophenyl)- (ethoxyimino)methyl]-1'-[(2,4-dimethyl-3- pyridinyl)carbonyl]-4'-methyl-1,4'- bipiperidine N-oxide (SCH 351125): an orally bioavailable human CCR5 antagonist for the treatment of HIV infection” (J Med Chem, 2001).

Key:
Rattus norvegicus [1] = assay: Area under curve (0-6 hr) value in rat at a concentration of 10 mg/kg after peroral administration.; format: ADME, organism-based; design: time < 6 hr, dose 10 mg/kg, route oral; conditions: in vivo, po
[2] = target: C-C chemokine receptor type 5 (Homo sapiens, UniProt P51681); assay: Inhibition of RANTES binding to C-C chemokine receptor type 5
C-C chemokine receptor type 5, sequence (P51681 whole entry): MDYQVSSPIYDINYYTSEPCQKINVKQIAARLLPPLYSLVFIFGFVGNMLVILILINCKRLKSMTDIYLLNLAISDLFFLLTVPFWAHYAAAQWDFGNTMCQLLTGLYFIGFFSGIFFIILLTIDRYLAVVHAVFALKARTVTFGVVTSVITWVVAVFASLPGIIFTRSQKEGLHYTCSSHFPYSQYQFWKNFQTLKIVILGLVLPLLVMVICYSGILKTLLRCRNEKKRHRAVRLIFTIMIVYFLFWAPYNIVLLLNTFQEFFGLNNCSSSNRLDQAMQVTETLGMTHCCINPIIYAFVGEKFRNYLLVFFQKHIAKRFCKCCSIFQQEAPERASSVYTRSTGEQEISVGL

[3] = system: Human immunodeficiency virus 1; assay: microbe, parasite or virus in culture; format: functional, organism-based; conditions: Human immunodeficiency virus 1, U-87 MG
Rattus norvegicus [4] = assay: Area under curve (0-6 hr) value in rat at a concentration of 10 mg/kg, peroral administration.; format: ADME, organism-based; design: time < 6 hr, dose 10 mg/kg, route oral; conditions: in vivo, po
[5] = In vivo pharmacokinetic parameter, half-life (t1/2) was measured in monkey after 2 mg/kg iv administration; conditions: simiiformes
[6] = Oral bioavailability was evaluated in monkey at a dose of 2 mg/kg; conditions: simiiformes, in vivo
Rattus norvegicus [7] = assay: Oral bioavailability was evaluated in rat at a dose of 10 mg/kg; format: ADME, organism-based; conditions: in vivo
Procedure, shortened: (§1)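 Rat pharmacokinetics using the amorphous tartrate salt. Dosing was 10 mg/kg iv in 20% hydroxypropyl-β-cyclodextrin and 10 mg/kg po in 0.4% methylcellulose. […] Oral bioavailability was derived by comparing oral with iv exposure.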

Canis familiaris [8] = assay: Oral bioavailability was evaluated in dog at a dose of 3 mg/kg; conditions: in vivo
Rattus norvegicus [9] = assay: In vivo pharmacokinetic parameter, Area under curve (AUC) was measured in rat after 10 mg/kg iv administration; format: ADME, organism-based; design: dose 10 mg/kg, route intravenous; procedure, shortened: as §1
[10] = In vivo pharmacokinetic parameter, half-life (t1/2) was measured in dog after 1 mg/kg iv administration
[11] = In vivo pharmacokinetic parameter, half-life (t1/2) was measured in rat after 10 mg/kg iv administration; format: ADME, organism-based; design: dose 10 mg/kg, route intravenous; procedure, shortened: as §1
[12] = In vivo pharmacokinetic parameter, Area under curve (AUC) was measured in monkey after 2 mg/kg iv administration; conditions: simiiformes
[13] = In vivo pharmacokinetic parameter, half-life (t1/2) was measured in dog after 1 mg/kg iv administration; remark: listed apart in the source
Canis familiaris [14] = assay: In vivo pharmacokinetic parameter, Area under curve (AUC) was measured in dog after 1 mg/kg iv administration

SMILES | AUC 0-6h (Rattus norvegicus [1]) | Ki [2] | IC50 [3] | other results
CO/N=C(\c1ccc(Br)cc1)C1CCN(C2(C)CCN(C(=O)c3c(N)cccc3Cl)CC2)CC1 | 0.61 µg·h/mL | 3.4 nM | 0.6 nM | 
CCO/N=C(\c1ccc(Br)cc1)C1CCN(C2(C)CCN(C(=O)c3c(C)ccnc3C)CC2)CC1 | 2.1 µg·h/mL | 1.1 nM | 0.2 nM | 
CO/N=C(\c1ccc(Br)cc1)C1CCN(C2(C)CCN(C(=O)c3c(C)cc[n+]([O-])c3C)CC2)CC1 | 2.4 µg·h/mL | 18 nM | 5.6 nM | 
Cc1cccc(C)c1C(=O)N1CCC(C)(N2CCC(C(=O)c3ccc(Br)cc3)CC2)CC1 |  | 54 nM | 13 nM | 
Cc1cccc(C)c1C(=O)N1CCC(C)(N2CCC(Cc3ccc(Br)cc3)CC2)CC1 |  | 66 nM | 10 nM | AUC 0-6h (Rattus norvegicus [4]): 0.04 µg·h/mL
CO/N=C(\c1ccc(Br)cc1)C1CCN(C2(C)CCN(C(=O)c3c(C)cccc3O)CC2)CC1 | 3 µg·h/mL |  | 4 nM | 
Cc1cccc(C)c1C(=O)N1CCC(C)(N2CCC(Oc3ccc(Br)cc3)CC2)CC1 |  | 29 nM |  | 
COc1ccc(S(=O)(=O)c2ccc(CC3CCN(C4CCN(C(=O)c5ccc(F)c6ccccc56)CC4)CC3)cc2)cc1 |  | 66 nM |  | 
CO/N=C(\c1ccc(Br)cc1)C1CCN(C2(C)CCN(C(=O)c3c(C)cccc3N)CC2)CC1 | 1.3 µg·h/mL | 4.5 nM | 0.5 nM | 
CO/N=C(/c1ccc(Br)cc1)C1CCN(C2CCN(C(=O)c3c(C)cccc3C)CC2)CC1 | 1.4 µg·h/mL | 2 nM | 1.2 nM | 
CO/N=C(/c1ccc(Br)cc1)C1CCN(C2(C)CCN(C(=O)c3c(C)cccc3C)CC2)CC1 | 1.2 µg·h/mL | 25 nM | 2.8 nM | 
CON=C(c1ccc(Br)cc1)C1CCN(C2(C)CCN(C(=O)c3c(C)cccc3C)CC2)CC1 | 2.1 µg·h/mL |  | 1.5 nM | 
Cc1cccc(C)c1C(=O)N1CCC(C)(N2CCC(Nc3ccc(Br)cc3)CC2)CC1 | 0.15 µg·h/mL |  | 5.5 nM | 
CO/N=C(\c1ccc(Br)cc1)C1CCN(C2(C)CCN(C(=O)c3c(C)ccnc3C)CC2)CC1 | 1.9 µg·h/mL | 1.1 nM | 0.5 nM | 
CCO/N=C(\c1ccc(Br)cc1)C1CCN(C2(C)CCN(C(=O)c3c(C)cccc3C)CC2)CC1 | 1 µg·h/mL | 1.8 nM | 1.3 nM | 
CCO/N=C(/c1ccc(Br)cc1)C1CCN(C2(C)CCN(C(=O)c3c(C)cccc3C)CC2)CC1 |  | 48 nM | 9.2 nM | 
CCO/N=C(\c1ccc(Br)cc1)C1CCN(C2(C)CCN(C(=O)c3c(C)cc[n+]([O-])c3C)CC2)CC1 [ANCRIVIROC] | 6.5 µg·h/mL | 2.1 nM | 0.6 nM | half-life [5]: 6 h; BA [6]: 52%; BA (Rattus norvegicus [7]): 63%; BA (Canis familiaris [8]): 92%; AUC (Rattus norvegicus [9]): 13 µg·h/mL; half-life [10]: 10 h; half-life [11]: 5 h; AUC [12]: 7.4 µg·h/mL; half-life [13]: 10 h; AUC (Canis familiaris [14]): 2.8 µg·h/mL
